Shown are actives, neighbours in structure and some others; about 1.8% of the full set was active somewhere.
DAGLB inh = diacylglycerol lipase beta (human) inhibition. inhibition, % at 5.17 µM. AID 504411. HEK293T DAGLB membrane lysate, EnzChek fluorogenic substrate. 340,000 compounds, 0.059% hits; in the data active = inhibition above about 34%;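 note: 0% = enzyme with vehicle and 100% = wells lacking enzyme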
Target sequence (Q8NCG7 whole entry, looked up): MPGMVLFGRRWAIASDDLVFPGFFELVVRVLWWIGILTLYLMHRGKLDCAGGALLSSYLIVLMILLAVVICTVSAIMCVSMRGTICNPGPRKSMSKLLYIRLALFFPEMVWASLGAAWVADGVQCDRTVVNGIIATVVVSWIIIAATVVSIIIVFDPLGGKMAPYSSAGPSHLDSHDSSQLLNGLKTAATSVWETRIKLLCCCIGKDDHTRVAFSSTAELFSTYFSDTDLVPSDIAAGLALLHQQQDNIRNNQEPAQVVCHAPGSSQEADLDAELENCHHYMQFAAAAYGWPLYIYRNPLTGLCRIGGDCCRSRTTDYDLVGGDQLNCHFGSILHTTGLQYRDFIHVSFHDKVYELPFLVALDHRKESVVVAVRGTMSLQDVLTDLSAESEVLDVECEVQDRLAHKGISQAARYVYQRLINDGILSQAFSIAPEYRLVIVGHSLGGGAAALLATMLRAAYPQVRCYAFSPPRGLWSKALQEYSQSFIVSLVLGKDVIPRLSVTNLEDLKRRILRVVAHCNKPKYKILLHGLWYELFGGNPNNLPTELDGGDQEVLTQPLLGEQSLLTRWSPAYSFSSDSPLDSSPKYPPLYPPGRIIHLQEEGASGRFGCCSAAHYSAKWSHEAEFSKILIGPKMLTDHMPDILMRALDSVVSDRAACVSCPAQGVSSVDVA
iPSC survival up = hiPSC single-cell survival enhancement; ATPlite luminescence; 100% = ROCK inhibitor wells, 0% = DMSO; survival enhancement, % at 20 µM; 360,000 compounds, 0.044% hits; in the data active = survival enhancement above about 18%;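 note: cells exposed to compounds for 16 hours before the ATP read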
Ecoli rRNA inh = selective bacterial rRNA inhibition in E. coli. E. coli WT GFP vs humanized-ribosome RFP mutants, fluorescence, 24 h; hits give low values; DMSO median 0, no signal -100. AID 720706. 350,000 compounds, 1.6% hits. GFP signal change (wild-type ribosome), % (concentration not given with the values);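 active = significant combined selectivity score with lowered wild-type GFP, culture density cut under 30%, mutant RFP and density less affected; inactive = any of these conditions unmet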
MT1-MMP act inh = blocks activation of human MT1-MMP; P50281; HT1080 RFP-PRO-GFP cells, GFP/RFP ratio fluorescence, overnight; percent of plate control window, DMSO zero; GFP/RFP ratio change, % at 20 µM; 360,000 compounds, 0.061% hits; AID 651647;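 active = GFP/RFP ratio change of at least 30% with cell ATP level not reduced by more than half and red fluorescence within 50% of control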
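Material – HT1080 RFP-PRO-GFP cells · Control set – DMSO wells and RFP-L50D-GFP cells · Incubation – overnight cell settling, then overnight compound exposure, 37 °C, 5% CO2 · Compound dosing – single-point 20 µM compound, 1% DMSO · Read-out – GFP/RFP fluorescence ratio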
SKN-1 inh = inhibitors of C. elegans SKN-1 | C. elegans VP596 Pgst-4::GFP/RFP ratio, acrylamide-induced, 24 h | inhibition, % at 21.8 µM | 360,000 compounds, 0.49% hits | AID 624304;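 active = interference check ratio from 0.5 to 1.5 plus GFP to RFP signal ratio inhibition reaching or exceeding a fixed threshold, cut at about 30% in these data, passing the limit was not always enough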
Cneo AK release = causes C. neoformans cell lysis; adenylate kinase release luminescence, 4 h; normalised: neutral wells 0, clomiphene wells 100; lysis activity, % at 15 µM; 360,000 compounds, 0.2% hits; AID 651654;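 active = mean lysis activity across replicates of at least 80%, whatever share of replicates individually reach that level; inactive = mean lysis activity below 80%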
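Material: C. neoformans cells | Amount: Yeast cell density of 5 × 10^6 cells/mL | Medium: Fresh YPD growth medium | Dosing: Single dose | Times: Static 4 h at 37 °C with compound, 1 h detection | Detection: AK luminescence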
The depositor's hits bear a star; . = no result given.

SMILES | DAGLB inh | iPSC survival up | Ecoli rRNA inh | MT1-MMP act inh | SKN-1 inh | Cneo AK release
CC1(C(=O)NS(=O)(=O)c2ccc(Cl)s2)CCN1C(=O)C1(c2ccccc2)CCCC1 (stereo not drawn) | . | -0.1 | -31.0* | -10.4 | -19.7 | -1.1
CCOC(=O)c1c(C)oc2ccc(NS(=O)(=O)c3cccs3)cc12 | -2.6 | -2.3 | -29.9* | -0.9 | 18.4 | .
CO[C@H](CN(C)S(=O)(=O)c1ccccc1)[C@@H](C)CN(C(=O)Nc1ccccc1F)[C@@H](C)CO | . | . | -0.8 | . | . | 0.7
C[C@@H](O)C#Cc1ccc([C@@H]2[C@H](CO)N3CCCCN(CC4CC4)C[C@@H]23)cc1 | . | . | 7.8 | . | . | 102.7*
C[C@H](CO)N1C[C@H](C)[C@@H](CN(C)Cc2ccc(Cl)c(Cl)c2)OCc2cn(nn2)CCCC1=O | . | . | -0.9 | . | . | .
Cc1cc(C)c(NC(=O)CNC(=O)COC(=O)C2CCN(c3ccc(C(F)(F)F)cn3)CC2)c(C)c1 | -0.3 | 0.9 | 16.6 | -5.1 | 0.4 | -0.4
O=S(=O)(/N=C(/c1ccc(F)cc1)N1CCCCC1)c1ccc(Cl)cc1 | -2.7 | 1.1 | -22.2* | 0.7 | 0.9 | 6.0
CCC(=O)N1C[C@H](O)COC[C@H]2O[C@H](CC(=O)NCc3ccccc3Cl)CC[C@@H]21 | . | . | 0.2 | . | . | 1.7
N/C(=N\OC(=O)Cc1cccs1)c1ccc([N+](=O)[O-])cc1 | -1.4 | 2.4 | . | 8.7 | 13.2 | -1.2
Clc1ccsc1-c1ccc2ccccc2n1 | -8.8 | 5.3 | . | -5.1 | 89.7* | -1.0
COCC(=O)N1C[C@@H](C)[C@H](OC)CN(C)C(=O)c2cc(NC(=O)c3ccc(F)cc3)ccc2OC[C@H]1C | . | . | -0.9 | . | . | 2.7
CC(=O)c1c(C)[nH]c(C(=O)OCC(=O)N2CCN(S(=O)(=O)c3ccc(C)cc3)CC2)c1C | -0.7 | 0.2 | -3.3 | -0.5 | -2.3 | -0.6
CCSc1cnn(-c2ccccc2)c(=O)c1Cl | -4.0 | 36.8* | 4.3 | 0.2 | 0.5 | .
COc1ccc(S(=O)(=O)Nc2ccc3c(c2)C(=O)N([C@@H](C)CO)C[C@H](C)[C@H](CN(C)C)OCCCC[C@@H](C)O3)cc1 | . | . | 2.4 | . | . | -1.0
CCCNC(=O)Nc1ccc2c(c1)OC[C@H](C)N(C(C)=O)C[C@@H](C)[C@@H](OC)CN(C)C2=O | . | . | 0.0 | . | . | -4.6
CCc1cccc2c1Sc1ccccc1CC2N1CCNCC1 (stereo not drawn) | -1.4 | -0.5 | -51.5* | -13.7 | -19.1 | .
O=C(O)CC(CC(=O)Nc1ccc(N2CCOCC2)cc1)c1ccccc1 (stereo not drawn) | -1.8 | -0.4 | 4.4 | 2.8 | -1.4 | 0.8
CSc1nsc(N/N=C/c2ccccc2)c1C#N | -3.7 | 0.3 | -22.5* | -4.7 | 1.5 | .
CN1CCN(C2Cc3ccc(F)cc3Sc3cc(F)c(Cl)cc32)CC1 (stereo not drawn) | 1.7 | -0.8 | -42.5* | -8.0 | -18.6 | -1.5
COc1ccc(OC)c(CCNC(=O)c2ccc(CS(=O)Cc3ccc(Cl)cc3)o2)c1 (stereo not drawn) | 1.5 | -0.4 | -28.4* | 2.5 | 5.7 | 0.7
Cc1ccc(/C=N/N2CCN(Cc3ccc(C)cc3)CC2)cc1 | -7.2 | 0.6 | 16.1 | -1.2 | 0.8 | 5.7
COc1ccc(-n2c(=O)c3c4c(sc3n3c(=S)[nH]nc23)CCC4)cc1 | 0.0 | 1.2 | -24.8* | -0.1 | 14.7 | .
N#Cc1ccc(-c2ccc([C@@H]3[C@@H]4CN(S(=O)(=O)Cc5ccccc5)C[C@H]3N4)cc2)cc1 | . | . | -22.8 | . | . | .
Cc1c(C(=O)N2CCCC2)oc2ccc(Br)cc12 | -1.6 | 0.9 | -30.1* | -1.5 | 7.1 | 0.3
Cn1c(SCC(=O)Nc2ccccc2-c2ccccc2)nnc1-c1ccco1 | -0.6 | 0.6 | -23.8* | 3.6 | 6.0 | -1.3
SMILES | DAGLB inh | iPSC survival up | Ecoli rRNA inh | MT1-MMP act inh | SKN-1 inh | Cneo AK release
Fc1ccc(Nc2nc(NCc3ccco3)c3ccccc3n2)cc1 | -1.7 | -0.7 | -41.0* | -11.4 | 18.0 | 6.2
O=C(Nc1cccc(F)c1)N[C@H]1CC[C@@H](CCNS(=O)(=O)c2cccc(Cl)c2)O[C@H]1CO | . | . | 1.9 | . | . | 2.8
COc1cc(/C=C/C(=O)OCC(=O)NCCc2ccccc2)cc(OC)c1OC | -0.3 | 0.3 | -22.0 | -1.0 | -15.6 | .
CO[C@@H]1CN(C)C(=O)c2cc(NS(=O)(=O)c3ccc(C)cc3)ccc2OC[C@@H](C)N(C)C[C@@H]1C | . | . | 1.6 | . | . | 139.0*
Cc1ccc(S(=O)(=O)NNC(=S)Nc2ccccc2)cc1 | 2.2 | -2.4 | . | 1.4 | 24.4 | 11.4
O=C(NCCOc1ccc(Cl)cc1)c1ccc2ccccc2n1 | -9.4 | -0.4 | -26.7 | -2.5 | 39.4* | .
COc1ccc2nc(-c3ccc(Cl)cc3)cc(C(=O)O)c2c1 | 4.1 | -0.8 | -33.0* | 5.7 | 2.0 | -15.3
COc1ccc(S(=O)(=O)N(C)C[C@H]2OCCCC[C@@H](C)Oc3ccc(NS(=O)(=O)c4ccc(F)cc4)cc3C(=O)N([C@@H](C)CO)C[C@H]2C)cc1 | . | . | -0.3 | . | . | -5.9
C[C@H](NC(=O)[C@@H]1[C@@H](CO)[C@@H]2Cn3c(ccc(-c4ccccc4F)c3=O)[C@H]1N2C)c1ccccc1 | . | . | 0.2 | . | . | 0.0
Cc1cccc(-c2n[nH]c(S(C)(=O)=O)c2C#N)c1 | 2.5 | 0.1 | -15.8 | 3.3 | -11.2 | .
C[C@@H]1CN([C@H](C)CO)C(=O)c2cc(-c3cccnc3)cnc2O[C@@H]1CN(C)C(=O)c1cccc(F)c1 | . | . | 2.3 | . | . | 0.4
Cn1ccc(=O)c2cc([N+](=O)[O-])ccc21 | -3.6 | 1.2 | -25.6* | 1.5 | 1.8 | .
Fc1cccc(-c2cc3nc4c(c(N5CCOCC5)n3n2)CCCC4)c1 | -0.2 | -1.1 | . | -6.5 | 14.9 | .
C[C@@H]1CN([C@@H](C)CO)C(=O)c2cc(NC(=O)Cc3ccccc3)ccc2O[C@@H](C)CCCCO[C@@H]1CN(C)C(=O)CCCN(C)C | . | . | 6.0 | . | . | .
CC1Oc2ccccc2C=C1/C=N/Nc1ccc(C(=O)O)cc1 (stereo not drawn) | 3.8 | 0.5 | -22.6* | -2.0 | -6.2 | -3.6
O=C(O)c1ccc(-c2ccc(/C=N/Nc3ccc([N+](=O)[O-])cc3)o2)cc1 | -7.6 | -0.3 | . | -129.8 | 1.5 | .
COc1cc(/C=C(\C#N)C(=O)Nc2ccccc2F)ccc1OCCN1CCOCC1 | 0.1 | -0.3 | 3.6 | -5.6 | 9.3 | 0.0
Cc1ccc(NC(=O)CNC(=O)c2cccs2)cc1S(=O)(=O)Nc1ccc(Cl)cc1 | 0.5 | -0.2 | -19.9 | -1.3 | 41.5* | -1.0
O=C(Nc1ccccc1Cl)C1CCCN(c2ncnc3c2nc2n3CCCCC2)C1 (stereo not drawn) | 3.1 | -0.3 | -30.0* | 0.8 | -1.0 | 2.1
O=S(=O)(c1cnc(Cl)c(Cl)c1)N1CCc2ccccc21 | -6.4 | 2.4 | -33.1* | -3.3 | -3.6 | -1.7
CCc1nnc(NC(=O)CSc2nnc(COc3cccc(C)c3)o2)s1 | -1.7 | -2.0 | . | -1.6 | 54.3* | .
